Measurements as given in ChEMBL document CHEMBL1123577, “Synthesis and structure-activity relationships of a series of aminopyridazine derivatives of gamma-aminobutyric acid acting as selective GABA-A antagonists” (J Med Chem, 1987).

Assays:
[1] = molecular target: GABA-A receptor; anion channel; experiment: Binding affinity, determined by its ability to displace the [3H]GABA from Gamma-aminobutyric acid A (GABA-A) receptor site of rat brain membranes; parameters: species or system Membrane
[2] = molecular target: GABA-A receptor; anion channel; experiment: Inhibition of [3H]GABA binding to Gamma-aminobutyric acid A (GABA-A) receptor of rat brain membranes; format: cell membranes, Membrane
Procedure, shortened: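 Triton-treated whole-brain membranes from male Wistar rats (180–220 g), labelled with [3H]GABA at 2.9 nM. Compounds were first screened at 100 μM. Those inhibiting binding by more than 50% were run as dose-inhibition curves of four to eight concentrations in triplicate incubations, and IC50 was derived by log-probit analysis.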

[3] = Inhibitory activity against sodium-dependent synaptosome uptake was determined; format: functional, tissue-based, Brain
[4] = molecular target: 4-aminobutyrate aminotransferase, mitochondrial (Homo sapiens, UniProt P80404); experiment: Compound was tested for inhibition of Gamma-amino-N-butyrate transaminase
Sequence of 4-aminobutyrate aminotransferase, mitochondrial (P80404 whole entry): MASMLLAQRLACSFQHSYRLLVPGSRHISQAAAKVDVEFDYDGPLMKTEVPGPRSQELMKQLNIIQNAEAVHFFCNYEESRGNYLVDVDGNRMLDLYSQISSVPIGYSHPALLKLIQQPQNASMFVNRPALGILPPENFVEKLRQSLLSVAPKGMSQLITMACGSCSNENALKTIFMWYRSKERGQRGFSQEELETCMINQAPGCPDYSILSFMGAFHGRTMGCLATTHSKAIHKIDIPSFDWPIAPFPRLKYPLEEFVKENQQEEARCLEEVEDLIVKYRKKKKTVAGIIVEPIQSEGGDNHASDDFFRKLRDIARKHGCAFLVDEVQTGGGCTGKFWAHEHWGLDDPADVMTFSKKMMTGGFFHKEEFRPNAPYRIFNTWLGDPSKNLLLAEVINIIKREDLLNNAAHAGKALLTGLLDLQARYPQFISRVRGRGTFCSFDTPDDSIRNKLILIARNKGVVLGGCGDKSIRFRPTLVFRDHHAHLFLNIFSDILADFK

Row | SMILES | Ki [1] [µM] | further results
1 | Nc1ccc(-c2cccs2)n[n+]1CCCC(=O)O | 0.58 | –
2 | Nc1ccc(C2CCCCC2)n[n+]1CCCC(=O)O | 3.74 | –
3 | Cc1n[n+](CCCC(=O)O)c(N)cc1-c1ccccc1 | 10.6 | –
4 | Cc1ccn[n+](CCCC(=O)O)c1N | 31.9 | –
5 | N#CCCC[n+]1nc(-c2ccccc2)ccc1N | 91 | –
6 | Cc1cc(-c2ccccc2)n[n+](C(C)CCC(=O)O)c1N (configuration not stated) | 9 | –
7 | Cc1cc(-c2ccccc2)n[n+](CCC(C)C(=O)O)c1N (configuration not stated) | 7 | –
8 | Cc1ccc(-c2cc(C)c(N)[n+](CCCC(=O)O)n2)cc1 | 0.55 | –
9 | N#CCCC[n+]1nc(-c2ccccc2)cc(-c2ccccc2)c1N | 91 | –
10 | Cc1cc(N)[n+](CCCC(=O)O)nc1-c1ccccc1 | 10.4 | –
11 | COc1ccc(-c2cc(C)c(N)[n+](CCCC(=O)O)n2)cc1 | 0.31 | –
12 | NC1C=CC(c2ccccc2)=NN1CCCC(=O)O (configuration not stated) | 1.22 | –
13 | Nc1ccc(-c2ccccc2Cl)n[n+]1CCCC(=O)O | 1.37 | –
14 | CC(C)Cc1ccc(N)[n+](CCCC(=O)O)n1 | 22.3 | –
15 | Cc1cc(-c2ccccc2)n[n+](CCC(=O)O)c1N | 7 | –
16 | Cc1cc(-c2ccccc2)n[n+](CCCC#N)c1N | 20 | –
17 | Cc1cc(-c2ccccc2)n[n+](CCCCCC(=O)O)c1N | 12.7 | –
18 | CCOC(=O)CCC[n+]1nc(-c2ccccc2)cc(C)c1N | > 100 | –
19 | Cc1cc(-c2ccc(O)cc2)n[n+](CCCC(=O)O)c1N | 0.43 | –
20 | Cc1cc(-c2ccccc2)n[n+](CCCCC(=O)O)c1N | 10 | –
21 | Nc1ccc(-c2ccsc2)n[n+]1CCCC(=O)O | 2.37 | –
22 | CCCN(CCC)CCCC(=O)O | > 100 | –
23 | O=C(O)CCCC1CCNC1 (configuration not stated) | > 100 | –
24 | NC1C(c2ccccc2)=CC(c2ccccc2)=NN1CCCC(=O)O (configuration not stated) | 100 | –
25 | Cc1cc(-c2ccc([N+](=O)[O-])cc2)n[n+](CCCC(=O)O)c1N | 22.8 | –
26 | N=C(N)SCCC(=O)O | – | IC50 [2]: 29 µM

Row | SMILES | Ki [1] [µM] | further results
27 | Oc1onc2c1CCNCC2 | 50 | –
28 | [N-]=[N+]=Nc1ccc(/C(N)=N/CCCC(=O)O)cc1 | – | Ki [3]: 8 µM
29 | Cc1cc(-c2ccccc2)n[n+](CCCC(N)=O)c1N | 91 | –
30 | NC(=O)NCCCC(=O)O | 100 | –
31 | O=C(O)CNC(=S)Nc1ccccc1 | – | Ki [4]: 91 µM
32 | Cc1cc(-c2cccc3ccccc23)n[n+](CCCC(=O)O)c1N | 2.64 | –
33 | Nc1ccc(-c2ccc(F)cc2)n[n+]1CCCC(=O)O | 1.27 | –
34 | Nc1ccc(-c2ccc(Cl)cc2)n[n+]1CCCC(=O)O | 0.28 | –
35 | Cc1cc(-c2cccc(Cl)c2)n[n+](CCCC(=O)O)c1N | 0.45 | –
36 | Cc1cc(-c2ccccc2Cl)n[n+](CCCC(=O)O)c1N | 2.14 | –
37 | Nc1ccc(Cl)n[n+]1CCCC(=O)O | 91.2 | –
38 | Nc1ccc(-c2ccc(Cl)cc2Cl)n[n+]1CCCC(=O)O | 0.56 | –
39 | Nc1nc(CCC(=O)O)cs1 | – | IC50 [2]: 68 µM
40 | Cc1cc(-c2ccccc2)nn(CCCC(=O)O)c1=O | > 100 | –
41 | CC(C)(C)C(=O)ONCCCC(=O)O | 100 | –
42 | C[N+]1(C)CCc2cc3c(cc2[C@H]1[C@@H]1OC(=O)c2c1ccc1c2OCO1)OCO3 | 38 | –
43 | Nc1ccc(-c2ccc([N+](=O)[O-])cc2)n[n+]1CCCC(=O)O | 1.37 | –
44 | CC12CC(=O)C3C(CCC4CC(O)CCC43C)C1CC(=N)N2 (configuration not stated) | 0.047 | –
45 | Nc1cc(-c2ccccc2)cn[n+]1CCCC(=O)O | 100 | –
46 | N/C(S)=N\CC(=O)O | – | IC50 [2]: 18 µM
47 | O=C(O)CCc1c[nH]cn1 | – | IC50 [2]: 290 µM
48 | Cc1cc(-c2ccccc2)n[n+](CC(=O)O)c1N | 62 | –
49 | Cc1cc(-c2ccccc2)n[n+](CCCC(=O)O)c1N [FAMIRAPRINIUM CHLORIDE] | 2.3 | –
50 | N=C(N)NCC(=O)O [GUANIDINO ACETATE] | – | IC50 [2]: 2.1 µM
51 | O=C(O)Cc1c[nH]cn1 [IMIDAZOLE ACETIC ACID] | – | IC50 [2]: 0.9 µM
52 | N=C(N)NCCC(=O)O [OMPENACLID] | – | IC50 [2]: 1.8 µM
